Source: ChEMBL document CHEMBL4316619 (Bioorg Med Chem Lett, 2019)
Activity calls are given as the source filed them. No cut-off for these calls is given here.

Tests used:
[1] = Drug level in C57BL/6 mouse lung at 30 mg/kg, ip measured at 4 hrs; format: ADME, organism-based; details: in vivo
Summary of the method: (§1)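 Male C57BL/6 mice received a single intraperitoneal dose of 30 mg/kg (N=3). Compound concentrations were followed over time in plasma, liver and lung. Tmax, Cmax, terminal t1/2, AUClast and AUCINF were derived from the mean concentration-time profiles.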

[2] = Drug level in C57BL/6 mouse liver at 30 mg/kg, ip measured at 2 hrs; format: ADME, organism-based; details: in vivo; summary of the method: as §1
Influenza A virus [3] = assay: Antiviral activity against Influenza A virus (A/California/7/2009(H1N1)) infected in MDCK cells assessed as reduction in virus-induced cytopathic effect measured on day 5 by Celltiter-Glo luminescence assay; format: functional, organism-based; details: 120 h
Summary of the method: (§2)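 MDCK cells were infected with seasonal influenza A strains through NIAID resources and scored for protection from virus-induced cell death. Compounds were tested at four concentrations (0.8, 4, 20, 100 μM). EC50/EC90 (reduction of viral cell death) and CC50 (reduction of cell viability) were derived in μM, and SI50 = CC50/EC50.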

[4] = Drug level in C57BL/6 mouse lung at 30 mg/kg, ip measured at 0.083 hrs; format: ADME, organism-based; details: in vivo; summary of the method: as §1
[5] = Drug level in C57BL/6 mouse liver at 30 mg/kg, ip measured at 3 hrs; format: ADME, organism-based; details: in vivo; summary of the method: as §1
[6] = Apparent permeability across apical to basolateral side in human Caco2 cells measured after 2 hrs; format: ADME, cell-based; details: caco-2, 2 h
Summary of the method: (§3)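 Permeability was measured across Caco-2 monolayers in both directions, apical to basolateral and basolateral to apical. […] Runs were done with and without 3% BSA, and mass recovery (%) was reported for each direction. Efflux ratio = Papp B→A / Papp A→B.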

[7] = Drug level in C57BL/6 mouse liver at 30 mg/kg, ip measured at 4 hrs; format: ADME, organism-based; details: in vivo; summary of the method: as §1
[8] = Tmax in C57BL/6 mouse lung at 30 mg/kg, ip; format: ADME, organism-based
Summary of the method: (§4)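 Male C57BL/6 mice, single intraperitoneal 30 mg/kg dose, N=3. Plasma, liver and lung concentrations followed over time to give concentration-time profiles, from which Tmax, Cmax, terminal t1/2, AUClast and AUCINF were derived.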

[9] = Drug level in C57BL/6 mouse liver at 30 mg/kg, ip measured at 0.083 hrs; format: ADME, organism-based; details: in vivo; summary of the method: as §1
Influenza A virus [10] = assay: Effect on NS1 protein expression in Influenza A virus A/PR/8/34 (H1N1) infected in MDCK cells at 20 uM by Western blot analysis; format: functional, organism-based; details: A/Puerto Rico/8/1934(H1N1)
Summary of the method: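 MDCK cells, uninfected or infected with A/PR/8/34, treated with DMSO or compound at 20 μM. NS1 protein detected by Western blot, with α-tubulin as loading control.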

[11] = Apparent permeability across basolateral to apical side in human Caco2 cells assessed as drug recovery in presence of 3% BSA; format: ADME, cell-based; details: caco-2; summary of the method: as §3
[12] = Drug level in C57BL/6 mouse lung at 30 mg/kg, ip measured at 0.5 hrs; format: ADME, organism-based; details: in vivo; summary of the method: as §1
MDCK = assay: Cytotoxicity against MDCK cells assessed as reduction in cell viability up to 100 uM measured after 48 hrs by CellTiter Glo assay; format: cell-based, Canis lupus familiaris; details: dog
Summary of the method: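 MDCK cells were incubated with compound under the conditions of the 48 h replication assay. Cytotoxicity was read with the CellTiter-Glo ATP viability assay. Follow-up viability testing used 5, 10, 50 and 100 μM.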

[13] = Tmax in C57BL/6 mouse plasma at 30 mg/kg, ip; format: ADME, organism-based; details: mouse, in vivo; summary of the method: as §4
[14] = Stability of the compound in mouse liver microsomes assessed as parent compound remaining measured after 30 mins; format: ADME, Microsome; details: read-out: Stability
Summary of the method: (§5)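 Mouse liver microsomes; percent parent compound remaining measured at 0, 15 and 30 min.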

[15] = Drug level in C57BL/6 mouse lung at 30 mg/kg, ip measured at 1 hrs; format: ADME, organism-based; details: in vivo; summary of the method: as §1
[16] = Toxicity in C57BL/6 mouse assessed as effect on lungs at 30 mg/kg, ip; format: organism-based; details: in vivo
[17] = Apparent permeability across basolateral to apical side in human Caco2 cells measured after 2 hrs; format: ADME, cell-based; details: caco-2, 2 h; summary of the method: as §3
[18] = Apparent permeability across basolateral to apical side in human Caco2 cells assessed as drug recovery; format: ADME, cell-based; details: caco-2; summary of the method: as §3
[19] = Toxicity in C57BL/6 mouse assessed as adverse effect at 30 mg/kg, ip; format: organism-based; details: in vivo
[20] = Toxicity in C57BL/6 mouse assessed as effect on liver at 30 mg/kg, ip; format: organism-based; details: in vivo
[21] = Drug level in C57BL/6 mouse lung at 30 mg/kg, ip measured at 48 hrs; format: ADME, organism-based; details: in vivo; summary of the method: as §1
[22] = Apparent permeability across apical to basolateral side in human Caco2 cells measured after 2 hrs in presence of 3% BSA; format: ADME, cell-based; details: caco-2, 2 h; summary of the method: as §3
[23] = AUClast in C57BL/6 mouse plasma at 30 mg/kg, ip; format: ADME, organism-based; set-up: dose 30 mg/kg, route intraperitoneal, time 0 - last; summary of the method: as §1
[24] = Drug level in C57BL/6 mouse plasma at 30 mg/kg, ip measured at 1 hrs; format: ADME, organism-based; summary of the method: as §4
[25] = Terminal half life in C57BL/6 mouse plasma at 30 mg/kg, ip; format: ADME, organism-based; details: mouse, in vivo; summary of the method: as §4
[26] = target: Non-structural protein 1 (Influenza A virus (strain A/Puerto Rico/8/1934 H1N1)) (UniProt P03496); assay: Inhibition of NS1 in Influenza A virus A/PR/8/34 (H1N1) infected in MDCK cells assessed as restoration of protein-induced reduction in IFN-beta mRNA expression at 20 uM measured after 6 hrs by RT-PCR analysis; format: cell-based; details: Influenza A virus (A/Puerto Rico/8/1934(H1N1))
Non-structural protein 1 (Influenza A virus (strain A/Puerto Rico/8/1934 H1N1)), sequence (P03496 whole entry): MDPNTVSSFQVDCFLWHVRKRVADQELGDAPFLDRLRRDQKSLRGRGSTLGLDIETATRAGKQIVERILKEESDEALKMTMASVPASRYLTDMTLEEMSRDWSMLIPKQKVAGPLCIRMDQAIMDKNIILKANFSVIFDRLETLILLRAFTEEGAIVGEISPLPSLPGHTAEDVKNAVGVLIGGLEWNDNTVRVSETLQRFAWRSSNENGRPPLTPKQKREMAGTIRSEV
Summary of the method: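 MDCK cells infected with A/PR/8/34 at MOI 2 and incubated 6 h with compound at 20 μM. Cells harvested; IFN-β and β-actin mRNA detected by RT-PCR. Poly(I:C) lane serves as positive control for IFN-β induction.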

Influenza A virus [27] = assay: Antiviral activity against Influenza A virus A/PR/8/34 (H1N1) infected in MDCK cells assessed as reduction in virus titer measured after 48 hrs by hemagglutination assay; format: functional; details: A/Puerto Rico/8/1934(H1N1)
Summary of the method: (§6)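 MDCK cells were infected with A/PR/8/34 (H1N1) at MOI 0.1 and incubated with compound for 48 h. Supernatant virus was then quantified by hemagglutination assay and standard TCID50 analysis. The single-concentration screen used 10 μM and reports fold reduction in titer. Dose-response runs used triplicate cultures, with percent titer decrease back-calculated from TCID50.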

Influenza A virus [28] = assay: Antiviral activity against Influenza A virus A/PR/8/34 (H1N1) infected in MDCK cells assessed as fold reduction in virus titer at 10 uM measured after 48 hrs by hemagglutination assay relative to control; format: functional, A/Puerto Rico/8/1934(H1N1); summary of the method: as §6
Influenza A virus H3N2 = assay: Antiviral activity against Influenza A virus (A/Brisbane/10/2007(H3N2)) infected in MDCK cells assessed as reduction in virus-induced cytopathic effect measured on day 5 by Celltiter-Glo luminescence assay; format: functional, organism-based; details: 120 h; summary of the method: as §2
[29] = AUClast in C57BL/6 mouse liver at 30 mg/kg, ip; format: ADME, organism-based; set-up: dose 30 mg/kg, time 0 - last, route intraperitoneal; summary of the method: as §1
[30] = Cmax in C57BL/6 mouse plasma at 30 mg/kg, ip; format: ADME, organism-based; set-up: dose 30 mg/kg, route intraperitoneal; details: mouse, in vivo; summary of the method: as §1
[31] = Stability of the compound in mouse liver microsomes assessed as parent compound remaining measured after 15 mins; format: ADME, Microsome; details: read-out: Stability; summary of the method: as §5
[32] = Drug level in C57BL/6 mouse lung at 30 mg/kg, ip measured at 12 hrs; format: ADME, organism-based; details: in vivo; summary of the method: as §1

Work on COc1cc(-c2ccnc3c2c(C)nn3-c2ccc(C(F)(F)F)cc2)ccc1O yielded a Drug uptake [1] of 11477 nmol/kg, a Drug uptake [2] of 18413 nmol/kg and an EC50 (Influenza A virus [3]) of 0.7 µM. The EC90 (Influenza A virus [3]) was greater than 50 µM, the Drug uptake [4] was 20891 nmol/kg and the Drug uptake [5] was 10058 nmol/kg. It also gave a Papp [6] of 0.1 ×10⁻⁶ cm/s, a Drug uptake [7] of 13997 nmol/kg and a Tmax [8] of 15 min. For the same molecule, the Drug uptake [9] was 114014 nmol/kg, the Activity (Influenza A virus [10]) was “inactive” and the Drug recovery [11] was 81%. The Drug uptake [12] was 36057 nmol/kg, the Activity (MDCK) was “Non-Toxic” and the Tmax [13] was 15 min. The remaining at 0.5 h [14] was 45%, the Drug uptake [15] was 26592 nmol/kg and the Activity [16] was “Non-Toxic”. For the same molecule, the Papp [17] was 0.23 ×10⁻⁶ cm/s, the Drug recovery [18] was 9% and the Activity [19] was “Non-Toxic”. For the same molecule, the Activity [20] was “Non-Toxic”, the Drug uptake [21] was 15 nmol/kg and the Papp [22] was 0.22 ×10⁻⁶ cm/s. The AUC(0-t) [23] was 7660 ng·h/mL, the concentration at 1 h [24] was 5.12 µM and the “beta t1/2” value [25] was 276 min. For the same molecule, the inhibition [26] was “Active”, the IC90 (Influenza A virus [27]) was 0.155 µM and the “fold change (FC)” value (Influenza A virus [28]) was 128. It also gave an EC50 (Influenza A virus H3N2) of 17 µM, an EC90 (Influenza A virus H3N2) greater than 50 µM and an AUC(0-t) [29] of 80200 ng·h/mL. The Cmax [30] was 2437 ng/mL, the remaining at 0.25 h [31] was 66% and the Drug uptake [32] was 1741 nmol/kg.
